# Measured values of several laboratories.
# Each line is one published result; the experiments were not run side by side. pEC50, pIC50, pKi: −log10 of the molar value.
# CHRM5: Muscarinic acetylcholine receptor M5 (CHRM5, Homo sapiens, UniProt P08912)
# TPR: Trypanothione reductase (TPR, Trypanosoma cruzi, UniProt P28593)
Compound,target,observed,mode,technique,setting,endpoint,value
CCCCc1cc2cc(-n3nc(C)c4c3CC(C)(C)CC4=O)cc(N[C@H]3CC[C@H](O)CC3)c2c(=O)[nH]1,"Heat shock protein HSP 90-beta (HSP90AB1, Homo sapiens, UniProt P08238)",ligand displacement,,FP,,pIC50,6.73
Cc1cc(C)c2[nH]c(=O)c(CN(CCO)C(=S)Nc3ccc(O)cc3)cc2c1,"Beta-glucuronidase (uidA, Escherichia coli, UniProt P05804)",enzyme activity,inhibitor,,,pEC50,5.35
CC(C)(C)[C@H](Nc1nc(Cl)nc2c1ncn2[C@H]1[C@H](O)[C@H](O)[C@]2(CO)C[C@H]12)C1CC1,CHRM5,ligand displacement,,radioligand,,pKi,< 5.21
C=CCn1c2cc(OC(=O)CCCCN3CCN(Cc4ccccc4C(F)(F)F)CC3)ccc2c2ccnc(C)c21,"Cholinesterase (BCHE, Homo sapiens, UniProt P06276)",enzyme activity,inhibitor,Ellman,,pIC50,6.45
CC(C)C(Nc1nc(Cl)nc2c1ncn2[C@H]1[C@H](O)[C@H](O)[C@]2(CO)C[C@H]12)C(C)C,CHRM5,ligand displacement,,radioligand,,pKi,< 5.20
[O]=[V]([OH])([OH])[OH],"Tyrosyl-DNA phosphodiesterase 2 (TDP2, Homo sapiens, UniProt O95551)",enzyme activity,inhibitor,absorbance,,pIC50,1.40
CC(C)C[C@H](NC(=O)[C@H](Cc1ccccc1)NC(=O)c1cnccn1)B(O)O,"Plasma kallikrein (KLKB1, Homo sapiens, UniProt P03952)",enzyme activity,inhibitor,,,pIC50,5.70
CNC(=O)[C@@]12C[C@@H]1[C@@H](n1cnc3c(NC)nc(C#Cc4ccc(Cl)s4)cc31)[C@H](O)[C@@H]2O,"Sodium-dependent noradrenaline transporter (SLC6A2, Homo sapiens, UniProt P23975)",ligand displacement,,radioligand,cell membranes,pKi,< 5.00
CC1=NCCc2c1[nH]c1cc(O)ccc21,"Tyrosine-protein phosphatase non-receptor type 12 (PTPN12, Homo sapiens, UniProt Q05209)",enzyme activity,inhibitor,fluorescence,,pIC50,4.46
C[C@H](N)Cn1ncc2ccc3c(c21)CCCO3,"Serotonin 4 (5-HT4) receptor (Sus scrofa, UniProt Q6Q253)",ligand displacement,,radioligand,,pIC50,4.52
O=c1c2ccccc2[se]n1-c1ccccc1,TPR,enzyme activity,inhibitor,absorbance,,pIC50,5.87
CSCC[C@H](NC(=O)[C@H](CCC(N)=O)NC(=O)[C@H](C)NC(=O)[C@H](CO)NC(=O)[C@@H](N)CO)C(=O)N[C@@H](CC(N)=O)C(=O)N[C@@H](CC(C)C)C(=O)N[C@@H](CC(N)=O)C(=O)N[C@H](C(=O)N[C@@H](Cc1ccccc1)C(=O)N[C@@H](CC(C)C)C(=O)N[C@@H](CC(N)=O)C(=O)O)[C@@H](C)O,"1-deoxy-D-xylulose 5-phosphate reductoisomerase (Escherichia coli K-12, UniProt P45568)",enzyme activity,inhibitor,absorbance,with preincubation,pIC50,3.58
Nc1c2c(nc3ccccc13)CCCC2,"Ribosyldihydronicotinamide dehydrogenase [quinone] (NQO2, Homo sapiens, UniProt P16083)",enzyme activity,inhibitor,absorbance,,pIC50,5.52
CNC1CC(c2ccc(Cl)c(Cl)c2)c2ccccc21 (stereo not drawn),TPR,enzyme activity,inhibitor,absorbance,,pIC50,5.14
CSCC[C@H](NC(=O)[C@H](CC(C)C)NC(=O)[C@H](Cc1cnc[nH]1)NC(=O)CNC(=O)[C@@H](NC(=O)[C@H](C)NC(=O)[C@H](Cc1c[nH]c2ccccc12)NC(=O)[C@H](CCC(N)=O)NC(=O)[C@H](CC(N)=O)NC(=O)CNC(=O)[C@H](CC(C)C)NC(=O)[C@H](CCCN=C(N)N)NC(=O)[C@H](CCC(N)=O)NC(=O)[C@@H]1CCC(=O)N1)C(C)C)C(N)=O,"Bombesin receptor subtype-3 (Brs3, Mus musculus, UniProt O54798)",calcium signal,agonist,fluorescence,,pEC50,< 5.00
